Screens from PubChem BioAssay.
Most compounds without a hit are left out; they make up all but 2.3% or so of the library.
TRPC6 inhibitor = mouse TRPC6 channel inhibitors, primary screen, cell-based, HEK293, membrane potential dye; Short transient receptor potential channel 6 (Mus musculus), Q61143; ACh-evoked depolarization; hits give low values; B-score at 10 µM; hit rate 1.1% among 310,000; AID 2553, 2010;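 active means B-score under library mean minus 3 SD, initial fluorescence not abnormally high, positive integrated signal ratio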;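 further: B-score derived from integrated fluorescence ratio over the kinetic read; more negative B-score means stronger inhibition of depolarization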
Target sequence (Q61143 whole entry, looked up): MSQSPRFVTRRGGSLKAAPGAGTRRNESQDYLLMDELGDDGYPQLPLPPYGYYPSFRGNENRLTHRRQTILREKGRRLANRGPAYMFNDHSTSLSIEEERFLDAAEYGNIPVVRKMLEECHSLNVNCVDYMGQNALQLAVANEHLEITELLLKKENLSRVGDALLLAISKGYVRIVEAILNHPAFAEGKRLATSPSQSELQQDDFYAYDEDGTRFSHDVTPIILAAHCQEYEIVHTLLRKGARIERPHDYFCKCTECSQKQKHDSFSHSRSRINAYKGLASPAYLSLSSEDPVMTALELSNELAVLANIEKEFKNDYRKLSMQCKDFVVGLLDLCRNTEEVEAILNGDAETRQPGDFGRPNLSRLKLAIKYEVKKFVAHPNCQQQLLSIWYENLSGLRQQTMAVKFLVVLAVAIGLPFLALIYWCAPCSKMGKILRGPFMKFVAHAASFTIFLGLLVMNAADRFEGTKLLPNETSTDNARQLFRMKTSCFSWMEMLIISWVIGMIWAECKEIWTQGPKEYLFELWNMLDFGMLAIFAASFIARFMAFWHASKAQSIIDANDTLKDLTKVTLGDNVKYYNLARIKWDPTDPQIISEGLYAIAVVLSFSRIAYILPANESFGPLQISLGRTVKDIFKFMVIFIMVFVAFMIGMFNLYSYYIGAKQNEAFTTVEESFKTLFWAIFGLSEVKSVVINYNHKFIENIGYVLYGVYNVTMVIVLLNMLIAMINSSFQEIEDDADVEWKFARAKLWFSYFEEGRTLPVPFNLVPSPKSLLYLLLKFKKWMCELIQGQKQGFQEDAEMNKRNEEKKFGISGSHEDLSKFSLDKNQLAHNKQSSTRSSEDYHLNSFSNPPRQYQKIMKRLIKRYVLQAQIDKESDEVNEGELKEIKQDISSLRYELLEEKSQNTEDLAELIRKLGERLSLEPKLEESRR
TRPC4 agonist = activators of mouse TRPC4 channel, primary screen, Fluo4 calcium, HEK293 TRPC4beta/mu-opioid cells | hit rate 0.49% among 310,000 | Short transient receptor potential channel 4 (Mus musculus), Q9QUQ5 | Fluo4 calcium fluorescence; hits give high values | B-score at 10 µM | AID 2237, 2010;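 active means B-score above 5 SD of library B-scores, and initial fluorescence ratio not above library mean plus 5 SD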;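 further: positive B-score marks a calcium rise read as TRPC4 activation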
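Assay system: HEK293 stable line with TRPC4beta plus mu-opioid receptor; schedule: 45 min room-temperature Fluo4 loading, 110 s read; technique: kinetic Fluo4 calcium fluorescence; evaluation: integrated baseline-normalised fluorescence ratio, converted to per-well B score; controls: buffer (low) and maximal DAMGO (high)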
TRPC4 PAM = positive allosteric modulators of TRPC4, primary screen, cell-based, mouse TRPC4beta, HEK293 mu-opioid, Fluo-4 calcium; Short transient receptor potential channel 4 (Mus musculus), Q9QUQ5; B-score at 10 µM; AID 2227, 2009; hit rate 0.42% among 310,000; DAMGO EC20, Fluo-4 Ca2+ flux; hits give high values;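 active means B-score of calcium response area above 5 SD of library B-scores, with initial fluorescence ratio within 5 SD of library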;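 further: B-score of integrated fluorescence ratio over time as area under calcium response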
TRPC4 block = inhibitors of mouse TRPC4 channel, primary screen, Fluo4 calcium, HEK293 TRPC4beta/mu-opioid cells; AID 2247, 2010; hit rate 0.39% among 300,000; Short transient receptor potential channel 4 (Mus musculus), Q9QUQ5; B-score at 10 µM; DAMGO-evoked Fluo4 calcium flux; hits give low values;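 active means B-score over 3 SD under the library average, no early fluorescence shift, positive overall ratio signal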
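System: stable TRPC4beta/mu-opioid receptor HEK293 cells; Dosing: single-point compound dosing; Measured by: Fluo4 Ca2+ flux fluorescence; Read-out basis: per-well B score of integrated baseline-normalized Fluo4 ratio.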
TRPC6 activator = mouse TRPC6 channel activators, primary screen, cell-based, HEK293, membrane potential dye; HEK293-TRPC6 membrane potential dye fluorescence; hits give high values; B-score at 10 µM; AID 2550, 2010; hit rate 0.13% among 310,000;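 active means B-score of the integrated fluorescence ratio above library mean plus 3 SD, and starting fluorescence ratio within library mean plus 5 SD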;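 further: higher score means more depolarization so channel activation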
* marks the source's active call; other numbers are inactive results; i = inactive.

SMILES | TRPC6 inhibitor | TRPC4 agonist | TRPC4 PAM | TRPC4 block | TRPC6 activator
NC(=O)c1cc(S(=O)(=O)NC2CCCCC2)co1 | i | i | i | i | i
CC12CCC(=O)N1C(C(=O)NCc1ccc(Cl)cc1Cl)CS2 (stereo unspecified) | i | i | i | i | i
COc1ccccc1CN1CC(C(=O)N(Cc2cnn(C)c2)C(C)C)CCC1=O (stereo unspecified) | i | i | i | i | i
Cc1ccc(C(=O)NCC(C)NC(=O)c2ccc(C)c(C)c2)cc1C (stereo unspecified) | i | i | i | i | i
CC(C)(C)c1ccc(OCC(=O)NNC(=O)CCc2ccccc2)cc1 | i | i | i | i | i
c1ccc(CNc2nc(-c3cccnc3)nc3ccccc23)cc1 | i | i | i | i | i
Cn1c(=O)c2c(ncn2CC(=O)OCC(=O)Nc2ccc(Cl)cc2)n(C)c1=O | i | i | i | i | i
O=C(NC1CCN(Cc2ccccc2)CC1)c1cccc(S(=O)(=O)Nc2cc(C(F)(F)F)ccc2Cl)c1 | i | i | 21* | i | i
Cc1[nH]c2ccccc2c1C(=O)CN1C(=O)NC(C)(c2ccc(Cl)cc2Cl)C1=O (stereo unspecified) | i | i | 20* | i | i
COC(=O)CCC(=O)OC1(C)C(=O)C=C2C=C(C3CC3)N(CCc3ccccn3)C=C2C1=O (stereo unspecified) | i | i | i | i | i
C=C(C)Cn1cnc2c(oc3nc4c(cc32)CCCC4)c1=O | i | i | i | i | i
Cc1ccc(C)c(N2CC(O)(c3cccs3)[N+]3=C2CCCC3)c1 (stereo unspecified) | i | i | i | i | i
O=C(Nc1nc(-c2ccccn2)cs1)c1cccc(-n2cnnn2)c1 | i | i | 13* | i | i
Fc1ccc(-n2cc(CNCCc3cccnc3)c(-c3ccccc3Cl)n2)cc1 | i | 124* | i | i | i
Cn1c(N)c(C(=O)COC(=O)CNS(=O)(=O)c2ccc(Cl)c(Cl)c2)c(=O)n(C)c1=O | i | i | i | -6* | i
CCOC(=O)C1(CC2CCCCO2)CCN(Cc2ccccc2-c2ccco2)CC1 (stereo unspecified) | i | 78* | i | i | i
CCCCN1C2=NCCCN2c2cc(C)c(C)cc21 | i | i | i | -7* | i
O=C(CNS(=O)(=O)c1ccc([N+](=O)[O-])cc1)N/N=C\c1ccc(O)cc1 | i | i | 12* | i | i
CC(C)COc1ccc(-c2nn(-c3ccccc3)cc2CO)cc1 | i | i | 10* | i | i
Cc1cccc(CCNC(=O)Cn2ncc3c([nH]c4ccccc43)c2=O)c1 | i | i | i | i | i
CC1(C)CC(NC2C3CC4CC(C3)CC2C4)CC(C)(C)N1 (stereo unspecified) | i | i | 12* | i | i
CC(OC(=O)c1nn(C)c(=O)c2ccccc12)C(=O)Nc1ccc(S(N)(=O)=O)cc1 (stereo unspecified) | i | i | i | i | i
CCOC(=O)N1CCN(C(=O)C(C)c2ccc([N+](=O)[O-])cc2)CC1 (stereo unspecified) | i | i | i | i | i
CCOc1ccc(-n2cnnn2)cc1S(=O)(=O)NCc1ccccc1 | i | i | i | -7* | i
CC#CC[N+](C)(C)CCCCCCCCCCCC | i | i | i | -8* | i
COC(=O)c1ccc(COc2ccccc2/C=N/NS(=O)(=O)c2ccc(C)cc2)cc1 | i | i | i | i | i
